This is an account of results in ChEMBL document CHEMBL3596131, “Discovery of a novel trans-1,4-dioxycyclohexane GPR119 agonist series” (Bioorg Med Chem Lett, 2015).

Data set [1] concerns the target T1, Glucose-dependent insulinotropic receptor (Homo sapiens, UniProt Q8TDV5).
T1 sequence (Q8TDV5 whole entry): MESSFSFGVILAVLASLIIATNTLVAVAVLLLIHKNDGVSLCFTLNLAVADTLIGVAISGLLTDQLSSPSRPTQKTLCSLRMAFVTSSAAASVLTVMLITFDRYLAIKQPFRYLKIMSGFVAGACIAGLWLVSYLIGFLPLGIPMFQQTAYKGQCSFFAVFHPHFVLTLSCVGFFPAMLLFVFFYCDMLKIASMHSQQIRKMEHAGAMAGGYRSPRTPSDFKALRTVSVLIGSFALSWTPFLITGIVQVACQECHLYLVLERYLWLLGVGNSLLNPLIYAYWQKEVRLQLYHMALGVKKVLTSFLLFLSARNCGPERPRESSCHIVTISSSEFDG
Put plainly: Agonist activity at human GPR119 by HTRF cAMP assay. Type of data set: functional. For orientation: In TR-FRET formats the signal depends on donor and acceptor labels being close together.

The target of data set [2] is T2, Glucose-dependent insulinotropic receptor (Homo sapiens) (UniProt Q8TDV5).
T2 sequence (whole entry): T1 sequence (Q8TDV5 whole entry)
Put plainly: Agonist activity at human GPR119 by HTRF cAMP assay relative to AR231453. Type of data set: functional.

Data set [3] has as its target T3, Glucose-dependent insulinotropic receptor (Rattus norvegicus, UniProt Q7TQN8).
T3 sequence (Q7TQN8 whole entry): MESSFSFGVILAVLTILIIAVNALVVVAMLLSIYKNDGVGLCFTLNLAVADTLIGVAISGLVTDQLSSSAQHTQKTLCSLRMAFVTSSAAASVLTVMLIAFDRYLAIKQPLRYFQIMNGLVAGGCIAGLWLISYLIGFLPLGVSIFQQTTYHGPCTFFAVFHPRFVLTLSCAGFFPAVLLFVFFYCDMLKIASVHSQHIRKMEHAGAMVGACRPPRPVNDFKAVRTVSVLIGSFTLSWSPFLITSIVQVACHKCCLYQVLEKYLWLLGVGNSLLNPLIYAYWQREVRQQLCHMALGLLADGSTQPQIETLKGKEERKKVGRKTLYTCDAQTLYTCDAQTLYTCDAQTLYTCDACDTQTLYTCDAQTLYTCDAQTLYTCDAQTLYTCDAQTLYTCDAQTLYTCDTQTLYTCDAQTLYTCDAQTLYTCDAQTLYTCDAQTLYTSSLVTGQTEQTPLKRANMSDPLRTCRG
Put plainly: Agonist activity at rat GPR119 by HTRF cAMP assay. Type of data set: functional.

Data set [4] addresses T4, Glucose-dependent insulinotropic receptor (Rattus norvegicus) (UniProt Q7TQN8).
T4 sequence (whole entry): T3 sequence (Q7TQN8 whole entry)
Kind of data set: Agonist activity at rat GPR119 by HTRF cAMP assay relative to AR231453. Type of data set: functional.

The nature of data set [5]: Half life in human liver microsomes. In kind it is ADME.
The nature of data set [6]: Half life in rat liver microsomes. Type of data set: ADME. (In general: Liver microsomes are vesicles of endoplasmic reticulum, rich in cytochrome P450 enzymes.)
A short description of data set [7]: Half life in mouse liver microsomes. Type of data set: ADME.
Data set [8] has as its target T1, Glucose-dependent insulinotropic receptor. Kind of data set: Agonist activity at human GPR119 by serum shift assay. The method in brief: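 HTRF cAMP read-out with cells plated overnight; growth medium swapped for fetal bovine serum-containing medium. Compounds serially diluted in DMSO, then in PBS with IBMX and 0.1% BSA to 2× concentration (1% DMSO) before addition. Potency compared with and without serum.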

A word on the EC50: it is the concentration needed to bring the measured effect to its halfway point. Broadly, the Emax is the maximal effect, on the per cent scale that the assay sets. For the molecule `Cc1nc(S(C)(=O)=O)ccc1O[C@H]1CC[C@H](OC2CCN(C(=O)OC(C)C)CC2)CC1`, the figures for the EC50 in data set [1] and in data set [3] were 11 nM and 89 nM, respectively. Besides, the Emax in data set [2] was found to be 108%; in data set [4], 114%.

As a reminder, the half-life is how long it takes for the measured level to halve. A low value points to rapid decline. In the case of `CS(=O)(=O)c1cnc(O[C@H]2CC[C@H](OC3CCN(CC4(C(F)(F)F)CC4)CC3)CC2)cn1`, the EC50 in data set [1] amounted to 62.6 nM; in data set [3] it was 163 nM. Also, the values for the Emax in data set [2] and in data set [4] were 116% and 124%, respectively. Moreover, the half-life in data set [5] is 0.35 h; in data set [6] it was over 1 h; in data set [7], 0.617 h.

As for `CC(C)(C)OC(=O)N1CCC(O[C@H]2CC[C@H](Oc3ccc(S(C)(=O)=O)cc3)CC2)CC1`, the EC50 is 16.1 nM in data set [1] and 94 nM in data set [3]. For the same molecule, the figures for the Emax in data set [2] and in data set [4] were 115% and 120%, respectively.

With `CS(=O)(=O)c1cnc(O[C@H]2CC[C@H](OC3CCN(C(=O)C4(C(F)(F)F)CCCC4)CC3)CC2)cn1`, the EC50 in data set [1] came to 38.4 nM; in data set [3], 108 nM. In addition, the values for the Emax in data set [2] and in data set [4] were 95% and 124%, respectively.

Take `CS(=O)(=O)c1cnc(O[C@H]2CC[C@H](OC3CCN(CC4(C(F)(F)F)CCC4)CC3)CC2)cn1`: the EC50 came to 54.8 nM in data set [1] and 80 nM in data set [3]. Besides, the values for the Emax in data set [2] and in data set [4] were 96% and 99%, respectively.

With `CC(C)OC(=O)N1CCC(O[C@H]2CC[C@H](Oc3cnc(S(C)(=O)=O)cn3)CC2)CC1`, the values for the EC50 in data set [1], in data set [8] and in data set [3] were 13.7 nM, 92.7 nM and 119 nM, respectively. For the same molecule, the Emax in data set [2] is 110%; in data set [4], 120%. For the same molecule, the half-life in data set [5], in data set [6] and in data set [7] was over 1 h in each case.

For the molecule `CC(C)(C)OC(=O)N1CCC(O[C@H]2CC[C@H](Oc3ccc(S(C)(=O)=O)cn3)CC2)CC1`, the EC50 was 47 nM in data set [1] and 110 nM in data set [3]. In addition, the Emax came out at 111% in data set [2] and 108% in data set [4].

Turning to `CCC(F)(F)C(=O)N1CCC(O[C@H]2CC[C@H](Oc3cnc(S(C)(=O)=O)cn3)CC2)CC1`, the figures for the EC50 in data set [1], in data set [8] and in data set [3] were 5.3 nM, 28.7 nM and 66.9 nM, respectively. Besides, the Emax in data set [2] was 107%; in data set [4], 126%. The half-life in data set [5] was over 1 h; in data set [6], over 1 h; in data set [7], 0.05 h.

In turn, `CC(C)(C)OC(=O)N1CCC(OC2CCC(Oc3ccc(S(C)(=O)=O)cc3)CC2)CC1` (mixture of isomers) displayed an EC50 in data set [1] of over 200 nM.

Consider `CC(C)OC(=O)N1CCC(O[C@H]2CC[C@H](Oc3ccc(S(C)(=O)=O)nc3)CC2)CC1`, for which the EC50 in data set [1] stood at 13 nM; in data set [3], 201 nM. Also, the Emax in data set [2] amounted to 101%; in data set [4] it was 125%.

On to `CS(=O)(=O)c1cnc(O[C@H]2CC[C@H](OC3CCN(C(=O)C4(C(F)(F)F)CC4)CC3)CC2)cn1`, for which the EC50 in data set [1] worked out at 107 nM; in data set [3] it was 1380 nM. Also, the Emax amounted to 107% in data set [2] and 140% in data set [4].

Turning to `CS(=O)(=O)c1cnc(O[C@H]2CC[C@H](OC3CCN(CC4(C(F)(F)F)CCCC4)CC3)CC2)cn1`, the EC50 in data set [1] amounted to 48.8 nM; in data set [3], 101 nM. Besides, the Emax was determined as 37% in data set [2] and 88% in data set [4].

In the case of `Cc1nc(S(C)(=O)=O)ccc1Oc1ncnc(OC2CCN(C(=O)OC3(C)CC3)CC2)c1F`, the Emax stood at 94% in data set [2] and 93% in data set [4].

On to `Cc1nc(O[C@H]2CC[C@H](OC3CCN(C(=O)OC(C)(C)C)CC3)CC2)ccc1C(=O)N(C)C`, for which the EC50 was 262 nM in data set [1] and 400 nM in data set [3]. For the same molecule, the values for the maximal response (Emax) in data set [2] and in data set [4] were 121% and 111%, respectively.

In the case of `COc1c(Nc2ccc(S(C)(=O)=O)nc2C)ncnc1OC1CCN(C(=O)OC(C)C)CC1`, the Emax worked out at 75% in data set [2] and 89% in data set [4].

For the molecule `CS(=O)(=O)c1cnc(O[C@H]2CC[C@H](OC3CCN(C(=O)OC(CF)CF)CC3)CC2)cn1`, the values for the EC50 in data set [1] and in data set [3] were 65.1 nM and 467 nM, respectively. Further, the Emax worked out at 114% in data set [2] and 128% in data set [4]. Also, the half-life in data set [5], in data set [6] and in data set [7] was over 1 h in each case.

Regarding `CC(C)(C)OC(=O)N1CCC(O[C@H]2CC[C@H](Oc3ccc(C#N)cc3)CC2)CC1`, the results for the half-maximal effective concentration (EC50) in data set [1], in data set [8] and in data set [3] were 8.6 nM, 334 nM and 45 nM, respectively. The Emax is 116% in data set [2] and 106% in data set [4].

`CS(=O)(=O)c1cnc(O[C@H]2CC[C@H](OC3CCN(CC4(F)CCCC4)CC3)CC2)cn1`: the figures for the EC50 in data set [1] and in data set [3] were 101 nM and 922 nM, respectively. In data set [4], the Emax was 119%.

On to `CC(C)(C)OC(=O)N1CCC(O[C@H]2CC[C@H](Oc3ccc(S(C)(=O)=O)nn3)CC2)CC1`, for which the 50% effective concentration (EC50) in data set [1] is 651 nM; in data set [3], 1160 nM. Besides, the Emax in data set [2] was 97%; in data set [4], 86%.

For `C[C@@H](CF)OC(=O)N1CCC(O[C@H]2CC[C@H](Oc3cnc(S(C)(=O)=O)cn3)CC2)CC1`, the EC50 turned out to be 31.1 nM in data set [1] and 356 nM in data set [3]. In addition, the Emax came to 105% in data set [2] and 123% in data set [4].

For `CC(C)(C)OC(=O)N1CCC(O[C@H]2CC[C@H](Oc3cnc(S(C)(=O)=O)cn3)CC2)CC1`, the EC50 in data set [1] turned out to be 5.9 nM; in data set [8], 94 nM; in data set [3] it was 64 nM. Moreover, the Emax in data set [2] and in data set [4] was 110% each time.

For the molecule `CC(C)(C)OC(=O)N1CCC(O[C@H]2CC[C@H](Oc3ccc(S(C)(=O)=O)cc3F)CC2)CC1`, the EC50 was determined as 8.5 nM in data set [1], 227 nM in data set [8] and 61 nM in data set [3]. For the same molecule, the Emax in data set [2] amounted to 113%; in data set [4], 119%.

On to `CS(=O)(=O)c1cnc(O[C@H]2CC[C@H](OC3CCN(C(=O)Oc4ccccc4)CC3)CC2)cn1`, for which the EC50 amounted to 9.6 nM in data set [1] and 71.8 nM in data set [3]. The values for the Emax in data set [2] and in data set [4] were 116% and 104%, respectively.

For `CC(C)(C)OC(=O)N1CCC(O[C@H]2CC[C@H](Oc3cnc(C#N)cn3)CC2)CC1`, the EC50 in data set [1] came out at 8.3 nM; in data set [8], 144 nM; in data set [3], 28.4 nM. Also, the figures for the Emax in data set [2] and in data set [4] were 110% and 100%, respectively.

As for `CS(=O)(=O)c1cnc(O[C@H]2CC[C@H](OC3CCN(C(=O)OC4CCOC4)CC3)CC2)cn1` (some centres undefined), the concentration giving a half-maximal response (EC50) in data set [1] is 427 nM; in data set [3], 1500 nM. The Emax was determined as 105% in data set [2] and 109% in data set [4].

Turning to `CC(C)(C)OC(=O)N1CCC(OC2CCCC(Oc3ccc(S(C)(=O)=O)cc3)C2)CC1` (mixture of isomers), in data set [1], the concentration giving a half-maximal response (EC50) is over 100000 nM.

`CC(C)(C)OC(=O)N1CCC(O[C@H]2CC[C@@H](Oc3ccc(S(C)(=O)=O)cc3)CC2)CC1`: the figures for the Emax in data set [2] and in data set [4] were 120% and 121%, respectively. In addition, a half-maximal response in data set [3] (EC50) required 1390 nM.

In the case of `C[C@H](CF)OC(=O)N1CCC(O[C@H]2CC[C@H](Oc3cnc(S(C)(=O)=O)cn3)CC2)CC1`, the EC50 in data set [1] was found to be 36.8 nM; in data set [3] it was 317 nM. The Emax is 108% in data set [2] and 115% in data set [4].

Regarding `CC(C)(C)OC(=O)N1CCC(O[C@H]2CC[C@H](Oc3ccc(S(C)(=O)=O)c(F)c3)CC2)CC1`, the EC50 came out at 52 nM in data set [1] and 167 nM in data set [3]. Also, the Emax in data set [2] came to 106%; in data set [4], 109%.

In the case of `CS(=O)(=O)c1cnc(O[C@H]2CC[C@H](OC3CCN(CC(F)(F)F)CC3)CC2)cn1`, the EC50 in data set [1] is 776 nM; in data set [3] it was 1960 nM. Further, the Emax in data set [2] is 91%; in data set [4], 105%.

`CC1(OC(=O)N2CCC(O[C@H]3CC[C@H](Oc4cnc(S(C)(=O)=O)cn4)CC3)CC2)CC1`: the EC50 was found to be 25.9 nM in data set [1] and 138 nM in data set [3]. The Emax in data set [2] amounted to 118%; in data set [4], 123%.

`CC(C)S(=O)(=O)c1cnc(O[C@H]2CC[C@H](OC3CCN(C(=O)OC(C)(C)C)CC3)CC2)cn1`: the EC50 in data set [1] stood at 18.5 nM; in data set [3] it was 54 nM. Besides, the Emax in data set [2] was 109%; in data set [4] it was 128%.
